Test results from ChEMBL document CHEMBL3244398, “Oxidative and cardiovascular studies on natural and synthetic catecholamines” (J Med Chem, 1978).

Tests used:
[1] = tested on: Rattus norvegicus; test: Acute pressor activity in iv dosed Sprague-Dawley rat assessed as duration of arterial systolic blood pressure by 30 mmHg maintenance; type: functional, Artery
Summary of the method: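 Iv jugular-cannula dosing was used in male normotensive Sprague-Dawley rats (380 ± 20 g), with arterial pressure recorded by carotid cannula and transducer. Six doses over a tenfold range were each given to four animals. Duration is the seconds for which blood pressure was […].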

[2] = physchem

SMILES | Time [1] | pKa [2]
C[C@H](N)Cc1ccc(O)c(O)c1 | 34 s | 
C[C@@H](N)Cc1ccc(O)c(O)c1 | 20 s | 
CC(N)Cc1ccc(O)c(O)c1 (racemic) | 22 s | 10
CNCC(C)c1ccc(O)c(O)c1 (racemic) | 28 s | 10.5
CC(CN)c1ccc(O)c(O)c1.Cl (racemic) | 29 s | 10
CNCC(OC)c1ccc(O)c(O)c1.Cl (racemic) | 21 s | 9.5
NCC(O)c1ccc(O)c(O)c1 (racemic) | 32 s | 9
CNCCc1ccc(O)c(O)c1 [DEOXIEPINEPHRINE] | 18 s | 10.5
CNC [DIMETHYLAMINE] |  | 10.8
NCCc1ccc(O)c(O)c1 [DOPAMINE] | 32 s | 10
CNC[C@H](O)c1ccc(O)c(O)c1 [EPINEPHRINE] | 12 s | 9.5
CN [METHYLAMINE] |  | 10.6
NC[C@H](O)c1ccc(O)c(O)c1 [NOREPINEPHRINE] | 32 s | 
